Calls of active or inactive are those of the source. The calls are words filed in the database; no cut-off is given here.
Tests used:
Cytochrome P450 2C9 = Cytochrome P450 2C9 (Homo sapiens, UniProt P11712); experiment: Inhibition of CYP2C9 (unknown origin); assay type: ADME
Cytochrome P450 2B6 = biological target: T1, Cytochrome P450 2B6 (Homo sapiens, UniProt P20813); experiment: Inhibition of CYP2B6 (unknown origin); assay type: ADME
T1 sequence (P20813 whole entry): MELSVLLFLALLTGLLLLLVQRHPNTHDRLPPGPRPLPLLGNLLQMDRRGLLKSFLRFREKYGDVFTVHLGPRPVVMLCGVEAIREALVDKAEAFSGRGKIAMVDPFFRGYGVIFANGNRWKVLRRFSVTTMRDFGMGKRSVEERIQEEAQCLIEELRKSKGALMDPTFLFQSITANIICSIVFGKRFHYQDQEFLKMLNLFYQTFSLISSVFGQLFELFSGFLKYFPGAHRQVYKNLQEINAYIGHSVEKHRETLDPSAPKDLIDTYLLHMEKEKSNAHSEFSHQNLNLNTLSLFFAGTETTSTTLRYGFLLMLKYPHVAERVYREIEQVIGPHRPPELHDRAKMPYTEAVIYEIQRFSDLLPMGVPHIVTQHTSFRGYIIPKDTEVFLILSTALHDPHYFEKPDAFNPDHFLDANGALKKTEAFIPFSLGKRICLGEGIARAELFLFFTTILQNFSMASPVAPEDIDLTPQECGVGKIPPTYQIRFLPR

Mus musculus = experiment: In vivo inhibition of MPO in PMA-stimulated C57BL6 mouse neutrophil degranulation model assessed as reduction in HOCl production at 100 mg/kg, po pretreated for 20 mins followed by PMA stimulation and measured after 2 mins by luminol chemiluminescence assay relative to control; assay type: functional
[1] = Protein binding in human plasma; assay type: ADME, cell-free; conditions: read-out: PPB
[2] = biological target: T2, Myeloperoxidase (Homo sapiens) (UniProt P05164); experiment: Reversible inhibition of human MPO peroxidase activity at 50 to 250 nM preincubated for up to 30 mins followed by H2O2 addition and 2 to 10 times compound dilution measured at 30 secs time interval for 5 mins by amplex red reagent based fluorescence assay
T2 sequence (whole entry): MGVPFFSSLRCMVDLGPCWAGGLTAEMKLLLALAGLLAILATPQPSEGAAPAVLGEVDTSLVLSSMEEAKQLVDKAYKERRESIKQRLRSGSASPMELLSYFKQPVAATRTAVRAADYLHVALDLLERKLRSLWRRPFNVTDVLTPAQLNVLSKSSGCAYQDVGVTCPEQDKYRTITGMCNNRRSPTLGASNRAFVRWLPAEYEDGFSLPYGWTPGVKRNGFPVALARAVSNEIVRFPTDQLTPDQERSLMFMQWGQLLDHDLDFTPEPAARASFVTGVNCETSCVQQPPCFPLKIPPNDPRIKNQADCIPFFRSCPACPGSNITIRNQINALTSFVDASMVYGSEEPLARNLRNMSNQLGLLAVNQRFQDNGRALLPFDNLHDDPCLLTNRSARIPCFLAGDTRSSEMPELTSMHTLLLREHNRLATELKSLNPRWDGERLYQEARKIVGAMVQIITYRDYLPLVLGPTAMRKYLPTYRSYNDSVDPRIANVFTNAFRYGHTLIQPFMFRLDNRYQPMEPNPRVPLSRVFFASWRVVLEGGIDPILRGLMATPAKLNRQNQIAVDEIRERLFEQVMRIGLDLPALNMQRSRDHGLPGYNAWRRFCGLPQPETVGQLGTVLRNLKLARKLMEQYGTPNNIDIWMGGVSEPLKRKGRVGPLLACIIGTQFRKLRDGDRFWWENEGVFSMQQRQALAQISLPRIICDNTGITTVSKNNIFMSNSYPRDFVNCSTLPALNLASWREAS
In short: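 20 nM MPO in phosphate buffer with 100 nM H2O2 and inhibitor at 2–10-fold enzyme concentration. Controls: 0.2% DMSO, irreversible hydrazide. Aliquots taken after 2, 10, 20 and 30 min and passed through a G50 spin column. 5 µL flow-through assayed by Amplex Red; initial rate gave % activity remaining versus control. Also run with 100 mM NaCl and 150 µM L-methionine.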

[3] = Ratio of plasma concentration in PMA-stimulated C57BL6 mouse neutrophil degranulation model at 30 mg/kg, po after 20 mins to in vitro IC50 for MPO in PMA-stimulated human neutrophils; assay type: ADME, organism-based; conditions: in vivo
[4] = Ratio of plasma concentration in PMA-stimulated C57BL6 mouse neutrophil degranulation model at 100 mg/kg, po after 20 mins to in vitro IC50 for MPO in PMA-stimulated human neutrophils; assay type: ADME, organism-based; conditions: in vivo
[5] = Plasma concentration in PMA-stimulated C57BL6 mouse neutrophil degranulation model at 100 mg/kg, po after 20 mins; assay type: ADME, organism-based
Myeloperoxidase = biological target: T3, Myeloperoxidase (Homo sapiens, UniProt P05164); experiment: Inhibition of human MPO chlorination activity assessed as reduction in ApoA1-mediated [1,2 3H]-cholesterol efflux in PMA-stimulated human THP1 cells preincubated with enzyme and ApoA1 for 30 mins in presence of H2O2 followed by addition to THP1 cells and measured after overnight incubation
T3 sequence (P05164 whole entry): T2 sequence (whole entry)

[6] = Protein binding in mouse plasma; assay type: ADME, cell-free; conditions: read-out: PPB (converted)

Cytochrome P450 2C9, sequence (P11712 whole entry): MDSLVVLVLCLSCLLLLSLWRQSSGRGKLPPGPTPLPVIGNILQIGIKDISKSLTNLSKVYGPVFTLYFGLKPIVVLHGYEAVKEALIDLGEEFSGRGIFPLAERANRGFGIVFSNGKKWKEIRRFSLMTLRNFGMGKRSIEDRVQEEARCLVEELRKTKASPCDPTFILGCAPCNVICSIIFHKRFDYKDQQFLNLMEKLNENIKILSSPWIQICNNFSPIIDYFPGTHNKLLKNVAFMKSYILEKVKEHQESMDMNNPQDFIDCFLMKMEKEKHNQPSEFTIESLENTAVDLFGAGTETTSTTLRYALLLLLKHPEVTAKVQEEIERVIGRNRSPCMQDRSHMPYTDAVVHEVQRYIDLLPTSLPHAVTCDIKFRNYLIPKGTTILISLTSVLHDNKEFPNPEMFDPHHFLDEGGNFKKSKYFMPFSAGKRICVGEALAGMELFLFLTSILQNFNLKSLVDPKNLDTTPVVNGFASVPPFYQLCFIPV

Compound	IC50 (Cytochrome P450 2C9) [µM]	IC50 (Cytochrome P450 2B6) [µM]	inhibition in vivo at 100 mg/kg (Mus musculus) [%]	fraction unbound [1]	inhibition [2]	Ratio [3]	Ratio [4]	concentration at 20 min [5] [µM]	EC50 (Myeloperoxidase) [µM]	fraction unbound [6]
Nc1ccc(Oc2cc(Cl)c(Cl)cc2Cl)cn1	< 0.1	< 0.1	–	–	–	–	–	–	–	–
Nc1nc(OCc2ccccc2)c2[nH]nnc2n1	–	–	70	0.01	Active	36	92	460	10	0.13

Reference: ChEMBL document CHEMBL4261550, “Triazolopyrimidines identified as reversible myeloperoxidase inhibitors” (Medchemcomm, 2017)
